Experimental findings from ChEMBL document CHEMBL2021912, “Synthesis, cytotoxicity and apoptosis of cyclotriphosphazene compounds as anti-cancer agents” (Eur J Med Chem, 2012) are described below.

The source made the active and inactive calls. No cut-off for these calls is given here.

Data set [1] concerns HEp-2. Put plainly: Induction of apoptosis in human Hep2 cells assessed as viable cell level after 24 hrs by annexin V-FITC and propidium iodide staining based flow cytometry. It counts as functional. The method, boiled down: (§1)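 Hep2 seeded at 2-3 × 10^6 per flask, treated 24 h at several concentrations; cisplatin 200 µM positive control; cells in HEPES pH 7.4/NaCl/CaCl2 buffer stained with annexin V-FITC 100 ng/mL and PI 0.1 µg/mL, 15 min room temperature, dark; flow cytometry quadrants; three experiments in duplicate.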
In general terms: A flow cytometer gives signals particle by particle.

The subject of data set [2] is HEp-2. Put plainly: Induction of apoptosis in human Hep2 cells assessed as early apoptotic cells level after 24 hrs by annexin V-FITC and propidium iodide staining based flow cytometry. It is filed as functional. The essentials: as §1
The subject of data set [3] is HEp-2. Put plainly: Induction of apoptosis in human Hep2 cells assessed as late apoptotic cells level after 24 hrs by annexin V-FITC and propidium iodide staining based flow cytometry. It is filed as functional. The essentials: as §1
In data set [4] the test system is HEp-2. In words: Induction of apoptosis in human Hep2 cells assessed as necrotic cells level after 24 hrs by annexin V-FITC and propidium iodide staining based flow cytometry. It is filed as functional. The essentials:
as §1

Another data set has as its system Pseudomonas aeruginosa. Put plainly: Antibacterial activity against Pseudomonas aeruginosa ATCC 27853 after 18 to 24 hrs by broth microdilution method. It counts as functional. As to conditions: read-out: ID50 (the source's name). In general terms: In broth dilution the organism is exposed to a series of concentrations in liquid medium.
The test system of the next data set is Escherichia coli. Put plainly: Antibacterial activity against Escherichia coli ATCC 35218 after 18 to 24 hrs by broth microdilution method. Particulars: read-out: ID50 (the source's name). It is filed as functional.
A further data set deals with Staphylococcus aureus. Put plainly: Antibacterial activity against Staphylococcus aureus ATCC 25923 after 18 to 24 hrs by broth microdilution method. It is filed as functional. As to conditions: read-out: ID50 (the source's name).
For another data set, the system named is Candida albicans. In words: Antifungal activity against Candida albicans ATCC 10231 after 48 hrs by broth microdilution method. It is filed as functional. As to conditions: ATCC 10231, 48 h, read-out: ID50 (the source's name).
Data set [5] relates to HT-29. Put plainly: Cytotoxicity against human HT-29 cells after 24 hrs at 37 degC by MTT assay. It counts as functional. Particulars: for IC50: HT-29, 24 h, read-out: ID50 (the source's name). The essentials: (§2)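 Vero and HT-29 grown in DMEM/10% FBS, Hep2 in EMEM/10% FBS; seeded at 2 × 10^4 (Vero, Hep2) or 3 × 10^4 (HT-29) cells/mL; exposed 24 h to 0.2–50 µg/mL compound, final DMSO 1%; MTT 1 mg/mL 2 h at 37 °C, formazan in DMSO, OD 540 nm; % of DMSO control; ID50 by probit; triplicate wells, three repeats.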
(In general: Formazan colour is commonly taken as a measure of viable cells.)

The test system of data set [6] is HEp-2. In words: Cytotoxicity against human Hep2 cells after 24 hrs at 37 degC by MTT assay. It is filed as functional. Particulars: for IC50: HEp-2, 24 h, read-out: ID50 (the source's name). The method, boiled down:
as §2

Data set [7] can be described thus: (§3) Cytotoxicity against african green monkey Vero cells after 24 hrs at 37 degC by MTT assay. It counts as cell-based. Particulars: chlorocebus sabaeus, Vero cells; read-out: ID50. The method, boiled down:
as §2

The test system of a further data set is Vero. The data set is described as §3. It is filed as cell-based. As to conditions: chlorocebus sabaeus, vero, 24 h. The method, boiled down:
as §2

Data set [8] relates to HT-29. Put plainly: Induction of apoptosis in human HT-29 cells assessed as early apoptotic cells level after 24 hrs by annexin V-FITC and propidium iodide staining based flow cytometry. It counts as functional. The method, boiled down:
(§4)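 HT-29 seeded at 2-3 × 10^6 per flask in 10% FBS-DMEM, treated 24 h at several concentrations; etoposide (12.5–50 µg/mL) positive control; cells in HEPES pH 7.4/NaCl/CaCl2 buffer stained with annexin V-FITC 100 ng/mL and PI 0.1 µg/mL, 15 min room temperature, dark; flow cytometry quadrants; three experiments in duplicate.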

In data set [9] the test system is HT-29. Put plainly: Induction of apoptosis in human HT-29 cells assessed as late apoptotic cells level after 24 hrs by annexin V-FITC and propidium iodide staining based flow cytometry. It is filed as functional. The method, boiled down: as §4
In data set [10] the test system is HT-29. In words: Induction of apoptosis in human HT-29 cells assessed as necrotic cells level after 24 hrs by annexin V-FITC and propidium iodide staining based flow cytometry. It is filed as functional. The essentials: as §4
In data set [11] the test system is HT-29. In words: Induction of apoptosis in human HT-29 cells assessed as viable cell level after 24 hrs by annexin V-FITC and propidium iodide staining based flow cytometry. It is filed as functional. The method, boiled down: as §4

With `FC1(F)COP2(=NP34=NP5(=N2)NCCCN5CCCCN3CCCN4)OCC1(F)F` (stereo unspecified), the Activity is listed as 32.78% with HEp-2 [1], 60.78% with HEp-2 [2], 5.34% in the data set on HEp-2 [3] and 1.1% in the data set with HEp-2 [4]. The IC50 in the data set on Pseudomonas aeruginosa is more than 250 µg/mL; with Escherichia coli it was more than 250 µg/mL; in the data set on Staphylococcus aureus, more than 250 µg/mL; with Candida albicans it was more than 250 µg/mL; with HEp-2 [6] it was 3390 nM. The ID50 result with HT-29 [5] was “inactive”. Also, the CC50 at 24 h in [7] is 5410 nM.

As to `ClP1(Cl)=NP2(=NP(Nc3ccccc3)(Nc3ccccc3)=N1)NCCCN2CCCCN1CCCNP12=NP(Nc1ccccc1)(Nc1ccccc1)=NP(Cl)(Cl)=N2` (stereo unspecified), the IC50 in the data set on Pseudomonas aeruginosa, in the data set with Escherichia coli, in the data set on Staphylococcus aureus and in the data set with Candida albicans was more than 250 µg/mL in each case. The ID50 result in the data set on HT-29 [5] and in the data set with HEp-2 [6] was “inactive” throughout. In the data set with Vero, the ID50 entry is recorded as “Non-toxic”.

As for `ClP1(Cl)=NP2(=NP(Sc3ccccc3)(Sc3ccccc3)=N1)NCCCN2CCCCN1CCCNP12=NP(Sc1ccccc1)(Sc1ccccc1)=NP(Cl)(Cl)=N2` (stereo unspecified), the IC50 with Pseudomonas aeruginosa was more than 250 µg/mL; in the data set on Escherichia coli, more than 250 µg/mL; in the data set on Staphylococcus aureus, more than 250 µg/mL; in the data set with Candida albicans, more than 250 µg/mL; in the data set on HT-29 [5], 1960 nM. In the data set on HEp-2 [6], the ID50 result is “inactive”. The CC50 at 24 h in [7] is 3350 nM.

As to `CC1(C)COP2(=NP(Cl)(Cl)=NP3(=N2)NCCCN3CCCCN2CCCNP23=NP2(=NP(Cl)(Cl)=N3)OCC(C)(C)CO2)OC1` (stereo unspecified), the Activity is on record as 63.78% with HT-29 [8], 1.97% with HT-29 [9], 1.41% in the data set with HT-29 [10] and 32.84% with HT-29 [11]. In addition, the IC50 in the data set with Pseudomonas aeruginosa is more than 250 µg/mL; with Escherichia coli, more than 250 µg/mL; in the data set on Staphylococcus aureus it was more than 250 µg/mL; in the data set with Candida albicans it was more than 250 µg/mL; in the data set with HT-29 [5], 2750 nM. In addition, the ID50 entry in the data set with HEp-2 [6] is “inactive”. Also, the CC50 at 24 h in [7] came out at 2650 nM.

As for `CC1(C)COP2(=NP34=NP5(=N2)NCCCN5CCCCN3CCCN4)OC1` (stereo unspecified), the Activity in the data set with HEp-2 [1] stood at 19.39%; with HEp-2 [2], 77.29%; with HEp-2 [3], 3.32%; in the data set on HEp-2 [4], 0%. Also, the IC50 in the data set on Pseudomonas aeruginosa is more than 250 µg/mL; in the data set with Escherichia coli it was more than 250 µg/mL; in the data set on Staphylococcus aureus, more than 250 µg/mL; with Candida albicans, more than 250 µg/mL; with HEp-2 [6] it was 3230 nM. The ID50 result with HT-29 [5] was “inactive”. For the same compound, in [7], the CC50 at 24 h is 5880 nM.

On to `c1ccc(NP2(Nc3ccccc3)=NP34=NP5(=N2)NCCCN5CCCCN3CCCN4)cc1` (stereo unspecified), for which the Activity in the data set with HT-29 [8] was 80.1%; with HT-29 [9], 0.35%; with HT-29 [10] it was 1.35%; in the data set with HT-29 [11], 18.2%. Further, the IC50 with Pseudomonas aeruginosa is more than 250 µg/mL; in the data set with Escherichia coli, more than 250 µg/mL; with Staphylococcus aureus it was more than 250 µg/mL; in the data set with Candida albicans, more than 250 µg/mL; with HT-29 [5], 4580 nM. Also, the ID50 entry in the data set with HEp-2 [6] is “inactive”. The CC50 at 24 h in data set [7] amounted to 6550 nM.

For `FC1(F)COP2(=NP(Cl)(Cl)=NP3(=N2)NCCCN3CCCCN2CCCNP23=NP(Cl)(Cl)=NP2(=N3)OCC(F)(F)C(F)(F)CO2)OCC1(F)F` (stereo unspecified), the Activity with HT-29 [8] is given as 81.42%; with HT-29 [9], 0.53%; with HT-29 [10], 0.8%; with HT-29 [11], 17.25%. The IC50 in the data set with Pseudomonas aeruginosa is more than 250 µg/mL; in the data set with Escherichia coli, more than 250 µg/mL; with Staphylococcus aureus it was more than 250 µg/mL; with Candida albicans, more than 250 µg/mL; in the data set with HT-29 [5], 2330 nM. Also, the ID50 result with HEp-2 [6] is “inactive”. Further, in [7], the CC50 at 24 h turned out to be 1310 nM.

As to `FC1(F)COP2(Cl)=NP(Cl)(=NP3(=N2)NCCCN3CCCCN2CCCNP23=NP2(Cl)=NP(Cl)(=N3)OCC(F)(F)C(F)(F)CO2)OCC1(F)F` (stereo unspecified), the IC50 was more than 250 µg/mL with Pseudomonas aeruginosa; more than 250 µg/mL with Escherichia coli; more than 250 µg/mL in the data set with Staphylococcus aureus; more than 250 µg/mL in the data set on Candida albicans; 2630 nM with HEp-2 [6]. For the same compound, the ID50 entry with HT-29 [5] is “inactive”. In addition, the CC50 at 24 h in data set [7] stood at 1610 nM.
